Experimental data taken from publication PMC7032160 (Asian Journal of Pharmaceutical Sciences, 2017).
Where two headings read alike, the source gives them in different places.

How the values were obtained:
[1] = Pharmacokinetic study in rats after oral administration of JDR or gemcitabine; format: in vivo; conditions: male, Wistar, rat, plasma, 50 mg/kg
Outline: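 Twelve male Wistar rats (180–220 g) were fasted 12 h and randomized into two groups (n = 6). Each received one oral dose: prodrug at gemcitabine-equivalent 50 mg/kg or parent drug 50 mg/kg. Blood was drawn at 0.083–48 h (prodrug) or 0.25–24 h (parent) into heparinized THU-treated tubes and spun 3000 × g 15 min; plasma was kept at −80 °C. Analysis was UPLC–MS/MS MRM, with noncompartmental parameters.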

[2] = format: in vitro ADME, rat; conditions: for Concentration founded: n = 3
Outline: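 QC samples (n = 3) were spiked into THU-pretreated rat plasma at low, mid and high levels: 15, 125, 3200 ng/ml prodrug and 12, 125, 3200 ng/ml parent drug. 50 µl plasma was protein-precipitated with methanol plus didanosine IS and centrifuged. Extracts were held in the autosampler at 10 °C for 8 h before UPLC–MS/MS. Read-outs were found concentration and relative error.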

Cmax [1]: 1180 ± 47.1 ng/mL
Tmax [1]: 1.5 ± 0.9 h
half-life [1]: 2.61 ± 1.1 h
RE% ([2]; autosampler rack at 10 °C for 8 h, High QC): −6.4%
RE% ([2]; autosampler rack at 10 °C for 8 h, Low QC): 0.9%
RE% ([2]; autosampler rack at 10 °C for 8 h, Mid QC): 9.1%
RE% ([2]; rat plasma, bench-top (20 °C for 1 h), High QC): −8.9%
Concentration founded ([2]; rat plasma, bench-top (20 °C for 1 h), High QC (added 3200.00 ng/ml)): 2915.15 ± 95.7 ng/mL
RE% ([2]; rat plasma, bench-top (20 °C for 1 h), Low QC): −4.8%
RE% ([2]; rat plasma, bench-top (20 °C for 1 h), Mid QC): 7.8%
Concentration founded ([2]; rat plasma, bench-top (20 °C for 1 h), Mid QC (added 125.00 ng/ml)): 134.78 ± 1.6 ng/mL
RE% ([2]; rat plasma, freezing at -80 °C for 2 months, High QC): −0.1%
RE% ([2]; rat plasma, freezing at -80 °C for 2 months, Low QC): −2.1%
RE% ([2]; rat plasma, freezing at -80 °C for 2 months, Mid QC): 4.3%
Concentration founded ([2]; rat plasma, freezing at -80 °C for 2 months, Mid QC (added 125.00 ng/ml)): 130.38 ± 10.6 ng/mL
RE% ([2]; rat plasma, three freeze/thaw cycles (-80 to 20 °C), High QC): −7.3%
RE% ([2]; rat plasma, three freeze/thaw cycles (-80 to 20 °C), Low QC): −2.0%
RE% ([2]; rat plasma, three freeze/thaw cycles (-80 to 20 °C), Mid QC): 7.4%
SMILES: Nc1ccn([C@@H]2O[C@H](CO)[C@@H](O)C2(F)F)c(=O)n1 [Gemcitabine]
